Measurements as given in ChEMBL document CHEMBL2417357, “Synthesis and antiprotozoal activities of benzyl phenyl ether diamidine derivatives” (Eur J Med Chem, 2013).
The source made the active and inactive calls. The calls are words filed in the database; no cut-off is given here.

How the values were obtained:
[1] = tested on: Trypanosoma brucei rhodesiense; experiment: Antitrypanosomal activity against Trypanosoma brucei rhodesiense STIB900 infected in NMRI mouse assessed as cured animal at 20 mg/kg, ip administered for 4 days; format: functional, organism-based; set-up: dose 20 mg/kg
Method in brief: (§1)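 Acute model in female NMRI mice infected with T. b. rhodesiense STIB900. Single daily doses given for four days, intraperitoneally or orally. Mice surviving 60 days post-infection without parasitaemia relapse counted as cured; result reported as cured/infected out of 4 mice per group, with mean survival in days.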

[2] = tested on: Trypanosoma brucei rhodesiense; experiment: Antitrypanosomal activity against Trypanosoma brucei rhodesiense STIB900 infected in NMRI mouse assessed as mean survival days at 20 mg/kg, ip administered for 4 days; format: functional; conditions: route intraperitoneal
Method in brief: (§2)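 Female NMRI mice, acute infection model with T. b. rhodesiense STIB900. Compound given as a single daily dose for four days, intraperitoneally or orally. Cure means survival to 60 days post-infection without parasitaemia relapse. Mean survival recorded in days.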

L6 = experiment: Cytotoxicity against rat L6 cells after 72 hrs by Alamar blue assay; format: cell-based; conditions: L6, 72 h
Method in brief: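 Rat L6 myoblast cells; cytotoxic IC50 taken as the average of duplicate determinations.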

[3] = Selectivity index, ratio of IC50 for rat L6 cells to IC50 for chloroquine-resistant Plasmodium falciparum K1; format: toxicity, cell-based; conditions: read-out: Ratio IC50
Method in brief: (§3)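 SI = IC50 in rat L6 myoblasts / IC50 against the parasite (T. b. rhodesiense STIB900 or P. falciparum K1). Each IC50 is the average of duplicate determinations.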

Plasmodium falciparum = experiment: Antiplasmodial activity against chloroquine-resistant Plasmodium falciparum K1; format: functional, organism-based
Method in brief: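 Chloroquine-resistant K1 strain tested in vitro. IC50 is the average of duplicate determinations.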

[4] = Selectivity index, ratio of IC50 for rat L6 cells to IC50 for Trypanosoma brucei rhodesiense STIB900; format: toxicity, cell-based; conditions: read-out: Ratio IC50; method in brief: as §3
[5] = tested on: Trypanosoma brucei rhodesiense; experiment: Antitrypanosomal activity against Trypanosoma brucei rhodesiense STIB900 after 72 hrs by Alamar blue assay; format: functional, organism-based; conditions: STIB900, 72 h
[6] = tested on: Trypanosoma brucei rhodesiense; experiment: Antitrypanosomal activity against Trypanosoma brucei rhodesiense STIB900 infected in NMRI mouse assessed as cured animal at 2 mg/kg, ip administered for 4 days; format: functional, organism-based; set-up: dose 2 mg/kg; method in brief: as §2
[7] = tested on: Trypanosoma brucei rhodesiense; experiment: Antitrypanosomal activity against Trypanosoma brucei rhodesiense STIB900 infected in NMRI mouse assessed as mean survival days at 2 mg/kg, ip administered for 4 days; format: functional; conditions: route intraperitoneal; method in brief: as §2
[8] = tested on: Trypanosoma brucei rhodesiense; experiment: Antitrypanosomal activity against Trypanosoma brucei rhodesiense STIB900 infected in NMRI mouse assessed as cured animal at 100 mg/kg, po administered for 4 days; format: functional, organism-based; set-up: dose 100 mg/kg; method in brief: as §1
[9] = tested on: Trypanosoma brucei rhodesiense; experiment: Antitrypanosomal activity against Trypanosoma brucei rhodesiense STIB900 infected in NMRI mouse assessed as cured animal at 25 mg/kg, po administered for 4 days; format: functional, organism-based; set-up: dose 25 mg/kg; method in brief: as §1
[10] = tested on: Trypanosoma brucei rhodesiense; experiment: Antitrypanosomal activity against Trypanosoma brucei rhodesiense STIB900 infected in NMRI mouse assessed as mean survival days at 25 mg/kg, po administered for 4 days; format: functional; method in brief: as §2
[11] = tested on: Trypanosoma brucei rhodesiense; experiment: Antitrypanosomal activity against Trypanosoma brucei rhodesiense STIB900 infected in NMRI mouse assessed as mean survival days at 100 mg/kg, po administered for 4 days; format: functional; method in brief: as §2
Leishmania donovani = experiment: Antileishmanial activity against amastigotes of Leishmania donovani MHOM/SD/62/IS-CL2D; format: functional, organism-based
Method in brief: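 Axenic amastigotes of L. donovani MHOM/SD/62/IS-CL2D; IC50 taken as the average of at least two determinations.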

[12] = Selectivity index, ratio of IC50 for rat L6 cells to IC50 for amastigotes of Leishmania donovani; format: toxicity, cell-based; conditions: read-out: Ratio IC50
Method in brief: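 SI = IC50 in rat L6 myoblasts / IC50 against L. donovani MHOM/SD/62/IS-CL2D axenic amastigotes. The amastigote IC50 is the average of at least two determinations; the L6 IC50 is the average of duplicates.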

For `N=C(N)c1cccc(COc2cccc(C(=N)N)c2)c1`, the Activity [1] was “inactive”, the MSD [2] was 19.8 days and the IC50 (L6) was 24 µM. It also gave a selectivity ratio [3] of 198, an IC50 (Plasmodium falciparum) of 0.121 µM and a selectivity ratio [4] of 248. It also gave an IC50 [5] of 0.097 µM.
In the case of `Nc1nc(N)nc(Nc2ccc([As]3SCC(CO)S3)cc2)n1` (configuration not stated) [MELARSOPROL], the Activity [6] is reported as “Active”, the MSD [7] is reported as greater than 60 days and the selectivity ratio [4] is reported as 1220.
In the case of `N=C(N)c1ccc(OCc2cccc(C(=N)N)c2)cc1`, the Activity [1] is reported as “inactive”, the MSD [2] is reported as 25.25 days and the IC50 (L6) is reported as 5.93 µM. The selectivity ratio [3] was 168, the IC50 (Plasmodium falciparum) was 0.035 µM and the selectivity ratio [4] was 250. The IC50 [5] was 0.024 µM.
In the case of `Cl.Cl.N/C(=N\O)c1cccc(COc2c(Br)cc(/C(N)=N/O)cc2Br)c1`, the Activity [8] is reported as “Active”, the Activity [9] is reported as “inactive” and the MSD [10] is reported as 20.75 days. The MSD [11] was greater than 60 days, the IC50 (L6) was 26.8 µM and the IC50 (Leishmania donovani) was 61.1 µM. For the same compound, the selectivity ratio [12] was less than 1, the selectivity ratio [3] was 4 and the IC50 (Plasmodium falciparum) was 7.56 µM. For the same compound, the selectivity ratio [4] was 4 and the IC50 [5] was 6.89 µM.
`Cl.Cl.N/C(=N\O)c1ccc(COc2ccc(/C(N)=N/O)cc2)cc1` gave an MSD [10] greater than 31.7 days, an MSD [11] greater than 46.25 days and an IC50 (L6) of 8.28 µM. The IC50 (Leishmania donovani) was greater than 100 µM, the selectivity ratio [12] was less than 1 and the selectivity ratio [3] was less than 1. The IC50 (Plasmodium falciparum) was 9.49 µM, the selectivity ratio [4] was less than 1 and the IC50 [5] was greater than 238 µM.
